RBBP9 inh = blocks human serine hydrolase RBBP9; recombinant RBBP9, FP-Rh probe fluorescence polarization; AID 1515; inhibition, % at 7.94 µM; O75884; 220,000 tested, 0.2% active;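 active = inhibition above the campaign mean of all tested compounds plus 3 SD, cut at about 14% in these data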;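 also: plate controls were DMSO wells with RBBP9 for no effect and wells lacking RBBP9 protein for full effect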
Target sequence (O75884 whole entry, looked up): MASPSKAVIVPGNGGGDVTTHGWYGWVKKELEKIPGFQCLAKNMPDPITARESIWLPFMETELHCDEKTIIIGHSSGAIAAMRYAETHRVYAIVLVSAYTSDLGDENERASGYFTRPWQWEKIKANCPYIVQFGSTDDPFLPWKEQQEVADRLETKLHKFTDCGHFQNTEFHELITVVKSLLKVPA
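Controls: DMSO-treated enzyme wells and wells lacking RBBP9 | Material: RBBP9 protein | Technique: Fluorescence polarization | Replication: Single well per compound, no replicates | Buffer or medium: Tris-NaCl-Pluronic buffer, pH 8.0 | Timing: 30 min compound preincubation, 45 min probe labeling, 25 °C | Read-out basis: Percent inhibition from mP, scaled between DMSO and no-protein wells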
NCF1 inh = inhibitors of human p47phox binding. P14598. p47phox/p22phox peptide binding, fluorescence polarization, 2 h. inhibition, % at 24.7 µM. 220,000 tested, 0.53% active;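 active = inhibition above about 30%, limit read from the data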;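 also: 0% = p47phox with labelled peptide and 100% = labelled peptide alone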
14-3-3 Bad PPI = disrupts binding of bovine 14-3-3 zeta to phospho-Bad peptide | P63103 | TR-FRET 14-3-3zeta/Dy647-pBad peptide displacement, 1 h | inhibition, % at 21.7 µM | 220,000 tested, 0.71% active | AID 781;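 active = inhibition above about 70%, limit read from the data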;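 also: 0% = full 14-3-3 plus peptide FRET controls and 100% = background without 14-3-3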
Cl transport mod = KCC2 (human) Cl- transport modulation; B-score of Tl+ flux slope (higher = more flux/activation; lower = inhibition) at 10 µM; 190,000 tested, 2.2% active; KCC2 cells, thallium flux FluoZin-2 fluorescence; Q9H2X9; AID 1456;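 active = thallium flux slope and its plate-corrected score both differing from the plate sample mean at a set confidence after two filtering rounds, in either direction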;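 also: slope of fluorescence scaled to starting intensity during 10 to 20 s after thallium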
ROMK primary = modulates human ROMK potassium channel activity; B-score at 10 µM; 130,000 tested, 2% active; P48048; AID 1918; Tet-inducible ROMK, thallium flux fluorescence; actives lie on both sides;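 active = signal ratio slope over the read window, or its plate-corrected B-score, at least 3 SD from the plate mean, either direction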;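 also: B-score of the F/F0 ratio slope over 7 to 12 s after thallium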
Target sequence (P48048 whole entry, looked up): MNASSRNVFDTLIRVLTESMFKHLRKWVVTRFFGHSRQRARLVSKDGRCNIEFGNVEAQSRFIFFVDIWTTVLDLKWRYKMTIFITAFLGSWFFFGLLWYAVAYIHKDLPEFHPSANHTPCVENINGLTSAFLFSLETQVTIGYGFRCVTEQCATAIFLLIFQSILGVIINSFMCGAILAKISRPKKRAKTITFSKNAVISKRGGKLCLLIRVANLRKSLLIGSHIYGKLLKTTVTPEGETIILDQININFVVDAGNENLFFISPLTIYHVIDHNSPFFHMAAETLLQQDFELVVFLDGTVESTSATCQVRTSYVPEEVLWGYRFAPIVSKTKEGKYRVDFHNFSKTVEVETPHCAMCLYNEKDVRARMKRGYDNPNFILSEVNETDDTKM
WT yeast gro inh = growth inhibition of WT yeast, mitochondrial fusion screen; inhibition, % at 10 µM; mitochondrial fusion phenotypic screen, WT strain; 190,000 tested, 2.1% active; in the data active = inhibition above about 58%; tested in S. cerevisiae
Numbers without * were called inactive; . = not tested or not shown; [ ] = remark or other dose. Most compounds without a hit are left out; they make up all but 5.8% or so of the library.

SMILES	RBBP9 inh	NCF1 inh	14-3-3 Bad PPI	Cl transport mod	ROMK primary	WT yeast gro inh
CCN(CC)S(=O)(=O)c1cc(C(=O)Nc2cc(Cl)ccc2N2CCN(C)CC2)ccc1Cl	-4	-6	-8	-0.3	0.38	65*
Nc1cc2nc[nH]c2cc1N	4	16	92*	0.35	0.83	2
CCN(CC)S(=O)(=O)c1ccc(N2CCCC2)c(NC(=O)CC(C)(C)C)c1	2	-4	8	0.37	.	.
C/C(=N\NC(=O)c1cccs1)C(C)(C)C	4	3	17	0.84	.	-6
CN(C)S(=O)(=O)c1cccc(N=c2scc(-c3ccc4c(c3)NC(=O)CO4)n2CC2CCCO2)c1 (centres undefined)	12	-4	70*	-0.28	-0.36	9
COCC(=O)Nc1cc([N+](=O)[O-])ccc1OC	-10	-16	3	-0.26	0.62	-7
Cc1ccc(NC(=S)Nc2cccc3cnccc23)cc1C	7	0	-15	0.019	0.01	59*
Cc1ccccc1NC(=S)N(Cc1cccnc1)Cc1ccccc1Cl	-3	6	-4	1.3	0.65	6
O=C1CSC(c2ccc(F)cc2)N1c1nc2ccccc2s1 (centres undefined)	-1	-7	-3	0.37	-0.5	75*
CCCCn1c(-c2csc(C(C)C)c2)n[nH]c1=S	-4	-9	-7	21*	-0.87	65*
CN(C(=O)CC(=O)Nc1ccc(Cl)c(Cl)c1)c1ccccc1	-6	-10	-16	-0.92	-0.041	-3
COc1ccc(-c2cc3ccccc3n2CC(O)Cn2nc(C)cc2C)cc1 (centres undefined)	-2	-20	-9	-0.05	.	11
CC(C)(C)n1nnnc1C(c1cccs1)N1CCCC2(CCCCC2)C1 (centres undefined)	-5	-1	-1	-0.75	.	78*
CCOc1cc(CNCc2ccncc2)cc(Cl)c1OC	-4	-2	33	-0.22	-0.17	-6
COc1ccc(C(=O)NCC(=O)OCC(=O)N2N=C(c3ccc(Cl)cc3)CC2c2ccco2)cc1OC (centres undefined)	-7	-11	-4	-0.45	-0.8	3
S=c1nc[nH]c2c1sc1nc(-c3ccccc3)c3c(c12)CCCC3	-1	-12	3	20*	.	97*
Cc1nn(C(=O)c2ccc([N+](=O)[O-])cc2)c(C)c1Br	0	-11	-2	.	.	.
Cc1cccc(N2CCN(C(=O)C34CC5CC(CC(C5)C3)C4)CC2)c1C	-1	-3	17	.	0.89	88*
Cc1ccc(S(=O)(=O)NCC(=O)OCC(=O)NCc2ccc(F)cc2)cc1	2	-9	-1	-0.43	-0.096	15
COc1ccc(NC(=O)c2cccnc2Sc2ccccc2)c(OC)c1	2	-5	-7	-0.04	0.018	-22
S=C1NC(c2cccs2)=CC(c2ccc(Br)cc2)N1 (centres undefined)	-5	-17	-22	0.11	-0.54	72*
CC1(C)C(=O)OC(c2cccn2-c2cccc([N+](=O)[O-])c2)C2(CCCCC2)C1=O (centres undefined)	-3	-5	0	0.32	.	78*
CCCNc1nc(Cl)nc(NCc2cccnc2)n1	-13	19	5	0.3	-1.5	.
O=C(NC1CCN(C(=O)c2cccs2)CC1)c1ccccc1	-3	-8	-4	-0.52	-0.03	.
COc1ccc(NC(=O)Nc2cc3oc4ccccc4c3cc2OC)cc1	12	-2	8	0.082	.	16
SMILES	RBBP9 inh	NCF1 inh	14-3-3 Bad PPI	Cl transport mod	ROMK primary	WT yeast gro inh
O=C(Oc1cc2oc(=O)c3c(c2cc1Cl)CCCC3)c1cccs1	4	-16	5	0.22	-0.12	70*
COc1cccc(NC(=S)N(CCCN2CCCC2)Cc2ccco2)c1	-4	-4	-19	.	-0.57	-14
CCc1ccc(/C=N/NC(=O)c2cc(C3CC3)nc3ccccc23)s1	-6	-5	-3	-0.1	3.2*	12
Cc1cc(NC(=O)Nc2cc(F)ccc2F)no1	4	3	1	0.26	.	.
CCCn1c2c(c(=N)c3c1CCC3)CCC2	-3	11	9	-0.12	-1.3	.
Cc1ccc(C(c2nnnn2Cc2cccs2)N2CCN(Cc3ccc4c(c3)OCO4)CC2)cc1 (centres undefined)	1	-1	19	0.25	-2.1*	6
CC(C)(C)NC(=O)CSc1nc(O)cc(=O)[nH]1	-7	-16	-10	0.44	0.97	-9
Cc1ccc2nc(-c3cccnc3)c(Nc3ccccc3C)n2c1	-4	-6	-16	-0.61	0.015	-11
CCn1c(=O)c([N+](=O)[O-])c(NC2CCS(=O)(=O)C2)c2ccccc21 (centres undefined)	-7	-11	-5	0.33	0.026	.
COc1cc(Br)cc(CN2CCN(C/C=C/c3ccccc3)CC2)c1O	5	-1	68	1.7	.	29
CCN(CC)Cc1cc(O)c(CN(CC)CC)cc1O	-6	46*	17	0.39	-1.7	0
CCOC(=O)C1CCCN(C(=O)Nc2ccccc2)C1 (centres undefined)	-9	-21	-6	.	.	-6
O=C(c1cccc([N+](=O)[O-])c1)N1CCN(c2cccc(Cl)c2)CC1	-2	-1	-16	-0.85	-0.052	14
COCCn1c(SCc2nnc(-c3ccccc3)o2)nc2sc3c(c2c1=O)CCC3	-6	-17	-1	.	-0.68	97*
O=c1cc(-c2ccc(F)cc2)[nH][nH]1	0	-5	0	.	-0.03	-4
COC(=O)c1ccc(COc2ccc3c(C)c(C)c(=O)oc3c2C)o1	-7	72*	20	.	0.67	18
CCCN(CCC)C(=S)NC(=O)c1ccc(Cl)cc1Cl	-8	-13	8	42*	.	.
CCOC(=O)c1c(N)sc(C(O)(C(F)(F)F)C(F)(F)F)c1-c1ccc(Cl)cc1	2	-19	36	0.59	1.1	96*
NC(=O)c1ccsc1NC(=O)c1ccc2c(c1)CCCC2	-14	-20	-2	-0.25	0.011	70*
C=CCNC(=O)c1scc2c1CCCC2	-4	-1	0	0.094	-0.39	15
COCCn1nnnc1C(c1ccc(Cl)cc1)N1CCSCC1 (centres undefined)	-2	-3	75*	-0.015	.	-7
OCCNc1nc(SCc2ccccc2)nc2sc3c(c12)CCC3	-1	-34	-10	0.084	.	78*
CC(=O)Nc1nc(C)c(-c2csc(Nc3cccc([N+](=O)[O-])c3)n2)s1	1	-12	87*[fluorescence artefact?]	0.31	0.4	-16
COc1ccc(/C=N/n2c(-c3cccs3)n[nH]c2=S)cc1	-9	-13	-11	31*	.	24
CC(=O)c1sc(-c2ccccc2)cc1NS(=O)(=O)c1ccc(C)cc1	0	-23	8	30*	2.7*	.
